{"source": "paper PMC4203514", "about": "(Autophagy, 2014)", "key": {"[1]": {"system": "patients with advanced solid tumors", "assay": "Treatment-related adverse events by grade", "assay_type": "in vivo, human", "outline": "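Patients who took at least one dose of the oral test compound, given with a dose-intense oral alkylating agent, were evaluable for toxicity. Adverse events were graded by NCI Common Toxicity Criteria v3.0, and haematological toxicities were attributed to the alkylating agent. Complete blood counts were done weekly for the first 6 wk and biweekly thereafter. Treatment ran in 28 d cycles.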"}, "[2]": {"system": "patients with rheumatoid arthritis", "conditions": "1200 mg/d HCQ (600 mg twice daily), after 6 wk; cited from earlier work"}, "[3]": {"assay": "Population pharmacokinetics of HCQ in whole blood", "assay_type": "in vivo, human", "conditions": "for Vd/F: human, oral, Vc/F, apparent central volume of distribution", "outline": "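Whole blood was sampled in sodium heparin pre-dose and at 2, 4, 8 and 12 wk and 6 mo, then stored at −70 °C. Samples were assayed in duplicate by HPLC-MS/MS with a deuterated internal standard against a 1/x-weighted linear curve (1–5000 ng/mL; LLOQ 1.0 ng/mL). One- and two-compartment first-order models were fitted by nonlinear mixed-effects (Lindstrom-Bates) with log-normal inter-individual variability. Precision came from 1000 bootstrap runs, and individual parameters were used for profile simulations.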"}, "glioma": {"system": "glioma", "conditions": "cited from earlier work"}, "[4]": {"conditions": "all patients (37 evaluable for toxicities)"}, "[5]": {"conditions": "population PK, 1000 bootstrap runs"}, "[6]": {"conditions": "population PK, whole blood, 35 patients"}}}
{"smiles": "CCN(CCO)CCCC(C)Nc1ccnc2cc(Cl)ccc12", "note": "(stereo not drawn) [HCQ, hydroxychloroquine]", "values": [{"measurement": "Dyspepsia G1/G2", "setting": "[1]; HCQ 800 mg (n = 15) with TMZ", "result": "1 (7) No. (%)"}, {"measurement": "Fatigue G1/G2", "setting": "[1]; HCQ 800 mg (n = 15) with TMZ", "result": "7 (47) No. (%)"}, {"measurement": "Headaches G1/G2", "setting": "[1]; HCQ 800 mg (n = 15) with TMZ", "result": "2 (13) No. (%)"}, {"measurement": "Leukopenia G3/G4", "setting": "[1]; HCQ 800 mg (n = 15) with TMZ", "result": "1 (7) No. (%)"}, {"measurement": "Lymphopenia G1/G2", "setting": "[1]; HCQ 800 mg (n = 15) with TMZ", "result": "3 (20) No. (%)"}, {"measurement": "Lymphopenia G3/G4", "setting": "[1]; HCQ 800 mg (n = 15) with TMZ", "result": "1 (7) No. (%)"}, {"measurement": "Myalgias G1/G2", "setting": "[1]; HCQ 800 mg (n = 15) with TMZ", "result": "1 (7) No. (%)"}, {"measurement": "Nausea G1/G2", "setting": "[1]; HCQ 800 mg (n = 15) with TMZ", "result": "6 (40) No. (%)"}, {"measurement": "Neutropenia G3/G4", "setting": "[1]; HCQ 800 mg (n = 15) with TMZ", "result": "2 (13) No. (%)"}, {"measurement": "Pruritus G1/G2", "setting": "[1]; HCQ 800 mg (n = 15) with TMZ", "result": "1 (7) No. (%)"}, {"measurement": "Rash G1/G2", "setting": "[1]; HCQ 800 mg (n = 15) with TMZ", "result": "2 (13) No. (%)"}, {"measurement": "Taste change G1/G2", "setting": "[1]; HCQ 800 mg (n = 15) with TMZ", "result": "1 (7) No. (%)"}, {"measurement": "Thrombocytopenia G3/G4", "setting": "[1]; HCQ 800 mg (n = 15) with TMZ", "result": "2 (13) No. (%)"}, {"measurement": "Vomiting G1/G2", "setting": "[1]; HCQ 800 mg (n = 15) with TMZ", "result": "3 (20) No. (%)"}, {"measurement": "Abdominal pain G1/G2", "setting": "[1]; HCQ 1000 mg (n = 7) with TMZ", "result": "2 (29) No. (%)"}, {"measurement": "Anemia G3/G4", "setting": "[1]; HCQ 1000 mg (n = 7) with TMZ", "result": "1 (14) No. (%)"}, {"measurement": "Anorexia G1/G2", "setting": "[1]; HCQ 1000 mg (n = 7) with TMZ", "result": "1 (14) No. (%)"}, {"measurement": "Constipation G1/G2", "setting": "[1]; HCQ 1000 mg (n = 7) with TMZ", "result": "1 (14) No. (%)"}, {"measurement": "Diarrhea G1/G2", "setting": "[1]; HCQ 1000 mg (n = 7) with TMZ", "result": "3 (43) No. (%)"}, {"measurement": "Dizziness G1/G2", "setting": "[1]; HCQ 1000 mg (n = 7) with TMZ", "result": "1 (14) No. (%)"}, {"measurement": "Fatigue G1/G2", "setting": "[1]; HCQ 1000 mg (n = 7) with TMZ", "result": "5 (71) No. (%)"}, {"measurement": "Headaches G1/G2", "setting": "[1]; HCQ 1000 mg (n = 7) with TMZ", "result": "1 (14) No. (%)"}, {"measurement": "Lymphopenia G1/G2", "setting": "[1]; HCQ 1000 mg (n = 7) with TMZ", "result": "1 (14) No. (%)"}, {"measurement": "Nausea G1/G2", "setting": "[1]; HCQ 1000 mg (n = 7) with TMZ", "result": "5 (71) No. (%)"}, {"measurement": "Pruritus G1/G2", "setting": "[1]; HCQ 1000 mg (n = 7) with TMZ", "result": "1 (14) No. (%)"}, {"measurement": "Rash G3/G4", "setting": "[1]; HCQ 1000 mg (n = 7) with TMZ", "result": "1 (14) No. (%)"}, {"measurement": "Taste change G1/G2", "setting": "[1]; HCQ 1000 mg (n = 7) with TMZ", "result": "1 (14) No. (%)"}, {"measurement": "Thrombocytopenia G1/G2", "setting": "[1]; HCQ 1000 mg (n = 7) with TMZ", "result": "2 (29) No. (%)"}, {"measurement": "Vomiting G1/G2", "setting": "[1]; HCQ 1000 mg (n = 7) with TMZ", "result": "2 (29) No. (%)"}, {"measurement": "Anemia G1/G2", "setting": "[1]; HCQ 1200 mg (n = 8) with TMZ", "result": "1 (13) No. (%)"}, {"measurement": "Anorexia G1/G2", "setting": "[1]; HCQ 1200 mg (n = 8) with TMZ", "result": "3 (38) No. (%)"}, {"measurement": "Bradycardia G1/G2", "setting": "[1]; HCQ 1200 mg (n = 8) with TMZ", "result": "1 (13) No. (%)"}, {"measurement": "Constipation G1/G2", "setting": "[1]; HCQ 1200 mg (n = 8) with TMZ", "result": "2 (25) No. (%)"}, {"measurement": "Diarrhea G1/G2", "setting": "[1]; HCQ 1200 mg (n = 8) with TMZ", "result": "2 (25) No. (%)"}, {"measurement": "Fatigue G1/G2", "setting": "[1]; HCQ 1200 mg (n = 8) with TMZ", "result": "7 (88) No. (%)"}, {"measurement": "Hypotension G1/G2", "setting": "[1]; HCQ 1200 mg (n = 8) with TMZ", "result": "1 (13) No. (%)"}, {"measurement": "Lymphopenia G3/G4", "setting": "[1]; HCQ 1200 mg (n = 8) with TMZ", "result": "1 (13) No. (%)"}, {"measurement": "Nausea G1/G2", "setting": "[1]; HCQ 1200 mg (n = 8) with TMZ", "result": "4 (50) No. (%)"}, {"measurement": "Nausea G3/G4", "setting": "[1]; HCQ 1200 mg (n = 8) with TMZ", "result": "1 (13) No. (%)"}, {"measurement": "Rash G1/G2", "setting": "[1]; HCQ 1200 mg (n = 8) with TMZ", "result": "1 (13) No. (%)"}, {"measurement": "Thrombocytopenia G1/G2", "setting": "[1]; HCQ 1200 mg (n = 8) with TMZ", "result": "1 (13) No. (%)"}, {"measurement": "Vomiting G1/G2", "setting": "[1]; HCQ 1200 mg (n = 8) with TMZ", "result": "2 (25) No. (%)"}, {"measurement": "Vomiting G3/G4", "setting": "[1]; HCQ 1200 mg (n = 8) with TMZ", "result": "1 (13) No. (%)"}, {"measurement": "≥ grade 1 treatment-related anorexia", "setting": "[1]; [4]", "result": 35, "unit": "%"}, {"measurement": "≥ grade 1 treatment-related constipation", "setting": "[1]; [4]", "result": 22, "unit": "%"}, {"measurement": "≥ grade 1 treatment-related diarrhea", "setting": "[1]; [4]", "result": 24, "unit": "%"}, {"measurement": "≥ grade 1 treatment-related fatigue", "setting": "[1]; [4]", "result": 97, "unit": "%"}, {"measurement": "≥ grade 1 treatment-related nausea", "setting": "[1]; [4]", "result": 65, "unit": "%"}, {"measurement": "Dose-limiting toxicity as a single agent", "setting": "[2]", "result": "dose-limiting nausea"}, {"measurement": "Vd/F", "setting": "[3]; whole blood, bootstrap estimate, population PK, 1000 bootstrap runs", "result": 500, "unit": "L"}, {"measurement": "Vd/F", "setting": "[3]; whole blood, model estimate, population PK, 35 patients", "result": 486, "unit": "L"}, {"measurement": "Cl/F, apparent oral clearance, bootstrap estimate", "setting": "[3]; [5]", "result": 10.085, "unit": "L/h"}, {"measurement": "Ka, absorption rate constant, bootstrap estimate", "setting": "[3]; [5]", "result": 0.999, "unit": "h⁻¹"}, {"measurement": "Vp/F, apparent peripheral volume of distribution, bootstrap estimate", "setting": "[3]; [5]", "result": 1400.415, "unit": "L"}, {"measurement": "Cl/F, apparent oral clearance, model estimate", "setting": "[3]; [6]", "result": 9.975, "unit": "L/h"}, {"measurement": "Ka, absorption rate constant, model estimate", "setting": "[3]; [6]", "result": 0.998, "unit": "h⁻¹"}, {"measurement": "Vp/F, apparent peripheral volume of distribution, model estimate", "setting": "[3]; [6]", "result": 1406.52, "unit": "L"}, {"measurement": "Time to steady-state HCQ blood concentration, on average", "setting": "[3]; simulated for individual patients with final PK model, (16 d)", "result": 400, "unit": "h"}, {"measurement": "Myelosuppression", "setting": "glioma; HCQ 800 mg with TMZ 75 mg/m^2 daily and brain radiation", "result": "all experienced grade 4 myelosuppression"}, {"measurement": "Maximal tolerated dose of HCQ", "setting": "glioma; combined with TMZ 75 mg/m^2 daily for 6 wk with concomitant brain radiation", "result": 600, "unit": "mg daily"}]}
